Test results taken from ChEMBL document CHEMBL1124947, “Cationic antiprotozoal drugs. Trypanocidal activity of 2-(4'-formylphenyl)imidazo[1,2-a]pyridinium guanylhydrazones and related derivatives of quaternary heteroaromatic compounds” (J Med Chem, 1990).

Tests used:
Mus musculus [1] = assay: Trypanocidal Activity at I.C.E. value 0.93 when administered subcutaneously.; type: functional
Method in brief: (§1)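 Mice, in groups of five per dose, were given a standard inoculum of blood-stage T. rhodesiense that is lethal to all untreated controls, then dosed subcutaneously. Usually 11 dose levels were used (2^n × 0.42 mg/kg).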

[2] = test system: Trypanosoma brucei rhodesiense; assay: In Vitro measurement of inhibition of leucine uptake in cell culture of Trypanosoma rhodesiense; type: functional; details: read-out: ID50 (the source's name)
Method in brief: (§2)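 Trypanosomes harvested from infected rats, cultured 3 h with several concentrations of drug, usually 0.1–100 µg/mL. Radiolabeled L-leucine uptake measured. ID50 is the concentration in µg/mL giving 50% inhibition of incorporation.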

[3] = test system: Trypanosoma brucei rhodesiense; assay: In Vitro measurement of inhibition of thymidine uptake in cell culture of Trypanosoma rhodesiense; type: functional; details: read-out: ID50 (the source's name)
Method in brief: (§3)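 Parasites harvested from infected rats and incubated 3 h across a drug concentration series, usually 0.1–100 µg/mL. Incorporation of radiolabeled thymidine measured. ID50 is the concentration (µg/mL) producing 50% inhibition.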

Mus musculus [4] = assay: Trypanocidal Activity at I.C.E. value 0.60 when administered perorally.; type: functional
Mus musculus [5] = assay: Trypanocidal Activity at I.C.E. value 0.52 when administered subcutaneously.; type: functional
Method in brief: (§4)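 Blood-stage T. rhodesiense infection came from a standard inoculum lethal to all untreated mice. Drug was given by subcutaneous injection to groups of five mice. Survival beyond 30 days counted as cure. […] Sub-curative doses scored 0, and data were normalized at each dose.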

Mus musculus [6] = assay: Curative activity of the Compound after oral administration at a dose of 0.42 mg/kg and I.C.E. value of 0.60; type: functional
Mus musculus [7] = assay: Curative activity of the Compound after Subcutaneous administration at a dose of 106 mg/kg ( T-Toxic) and I.C.E. value of 0.82; 16/20 and 1 toxic; type: ADME, organism-based; design: dose 106 mg/kg, route subcutaneous; details: in vivo, sc
Mus musculus [8] = assay: Curative activity of the Compound after Subcutaneous administration at a dose of 212 mg/kg ( T-Toxic) and I.C.E. value of 0.82; 5/10 and 5 toxic; type: ADME, organism-based; design: dose 212 mg/kg, route subcutaneous; details: in vivo, sc
Mus musculus [9] = assay: Fraction of mice that were cured after subcutaneous administration at a dose of 0.83 mg/kg and I.C.E. value of 0.82; type: functional
Mus musculus [10] = assay: Fraction of mice that were cured after oral administration at a dose of 1.67 mg/kg and I.C.E. value of 0.56; type: functional
Mus musculus [11] = assay: Curative activity of the Compound after oral administration at a dose of 424 mg/kg and I.C.E. value of 0.60; 10/10; type: functional
[12] = test system: Trypanosoma brucei rhodesiense; assay: In Vitro measurement of inhibition of Leucine uptake in cell culture of Trypanosoma rhodesiense.; type: functional; details: read-out: ID50 (the source's name); method in brief: as §2
[13] = test system: Trypanosoma brucei rhodesiense; assay: In Vitro measurement of inhibition of thymidine uptake in cell culture of Trypanosoma rhodesiense.; type: functional; details: read-out: ID50 (the source's name); method in brief: as §3
Mus musculus [14] = assay: Curative activity of the Compound after oral administration at a dose of 6.6 mg/kg and I.C.E. value of 0.60; 2/5; type: functional
Mus musculus [15] = assay: Fraction of mice that were cured after oral administration at a dose of 0.83 mg/kg and I.C.E. value of 0.56; type: functional
Mus musculus [16] = assay: Fraction of mice that were cured after subcutaneous administration at a dose of 13 mg/kg and I.C.E. value of 0.82; type: functional
Mus musculus [17] = assay: Curative activity of the Compound after oral administration at a dose of 1.67 mg/kg and I.C.E. value of 0.60; type: functional
Mus musculus [18] = assay: Fraction of mice that were cured after oral administration at a dose of 212 mg/kg and I.C.E. value of 0.56; type: functional
Mus musculus [19] = assay: Fraction of mice that were cured after subcutaneous administration at a dose of 53 mg/kg and I.C.E. value of 0.82; type: functional
Mus musculus [20] = assay: Fraction of mice that were cured after oral administration at a dose of 0.42 mg/kg and I.C.E. value of 0.56; type: functional
Mus musculus [21] = assay: Fraction of mice that were cured after oral administration at a dose of 6.6 mg/kg and I.C.E. value of 0.56; type: functional
Mus musculus [22] = assay: Curative activity of the Compound after Subcutaneous administration at a dose of 26 mg/kg and I.C.E. value of 0.82; […]; type: functional
Mus musculus [23] = assay: Fraction of mice that were cured after oral administration at a dose of 26 mg/kg and I.C.E. value of 0.56; type: functional
Mus musculus [24] = assay: Fraction of mice that were cured after oral administration at a dose of 424 mg/kg and I.C.E. value of 0.56; type: functional
Mus musculus [25] = assay: Fraction of mice that were cured after subcutaneous administration at a dose of 0.42 mg/kg and I.C.E. value of 0.82; type: functional
Mus musculus [26] = assay: Fraction of mice that were cured after subcutaneous administration at a dose of 106 mg/kg and I.C.E. value of 0.82; type: functional
Mus musculus [27] = assay: Curative activity of the Compound after Subcutaneous administration at a dose of 53 mg/kg and I.C.E. value of 0.82; 9/10; type: functional
Mus musculus [28] = assay: Curative activity of the Compound after Subcutaneous administration at a dose of 3.3 mg/kg and I.C.E. value of 0.82; 10/10; type: functional
Mus musculus [29] = assay: Fraction of mice that were cured after subcutaneous administration at a dose of 212 mg/kg and I.C.E. value of 0.82; type: functional
Mus musculus [30] = assay: Curative activity of the Compound after oral administration at a dose of 0.83 mg/kg and I.C.E. value of 0.60; type: functional
Mus musculus [31] = assay: Fraction of mice that were cured after subcutaneous administration at a dose of 26 mg/kg and I.C.E. value of 0.82; type: functional
Mus musculus [32] = assay: Curative activity of the Compound after Subcutaneous administration at a dose of 424 mg/kg ( T-Toxic)and I.C.E. value of 0.82; 4/20 and 16 toxic; type: ADME, organism-based; design: dose 424 mg/kg, route subcutaneous; details: in vivo, sc
Mus musculus [33] = assay: Curative activity of the Compound after oral administration at a dose of 106 mg/kg and I.C.E. value of 0.60; 10/10; type: functional
Mus musculus [34] = assay: Fraction of mice that were cured after oral administration at a dose of 53 mg/kg and I.C.E. value of 0.56; type: functional
Mus musculus [35] = assay: Curative activity of the Compound after Subcutaneous administration at a dose of 1.67 mg/kg and I.C.E. value of 0.82; 19/20; type: functional
Mus musculus [36] = assay: Trypanocidal Activity at I.C.E. value 0.56 when administered perorally.; type: functional
Mus musculus [37] = assay: Fraction of mice that were cured after oral administration at a dose of 106 mg/kg and I.C.E. value of 0.56; type: functional
Mus musculus [38] = assay: Curative activity of the Compound after Subcutaneous administration at a dose of 53 mg/kg and I.C.E. value of 0.82; […]; type: functional
Mus musculus [39] = assay: Curative activity of the Compound after Subcutaneous administration at a dose of 0.83 mg/kg and I.C.E. value of 0.82;20/20; type: functional
Mus musculus [40] = assay: Curative activity of the Compound after Subcutaneous administration at a dose of 0.42 mg/kg and I.C.E. value of 0.82; 8/10; type: functional
Mus musculus [41] = assay: Fraction of mice that were cured after subcutaneous administration at a dose of 3.3 mg/kg and I.C.E. value of 0.82; type: functional
Mus musculus [42] = assay: Fraction of mice that were cured after oral administration at a dose of 3.3 mg/kg and I.C.E. value of 0.56; type: functional
Mus musculus [43] = assay: Fraction of mice that were cured after oral administration at a dose of 13 mg/kg and I.C.E. value of 0.56; type: functional
Mus musculus [44] = assay: Curative activity of the Compound after oral administration at a dose of 53 mg/kg and I.C.E. value of 0.60; 5/5; type: functional
Mus musculus [45] = assay: Curative activity of the Compound after oral administration at a dose of 26 mg/kg and I.C.E. value of 0.60; 15/15; type: functional
Mus musculus [46] = assay: Curative activity of the Compound after oral administration at a dose of 3.3 mg/kg and I.C.E. value of 0.60;1/5; type: functional
Mus musculus [47] = assay: Fraction of mice that were cured after subcutaneous administration at a dose of 6.6 mg/kg and I.C.E. value of 0.82; type: functional
Mus musculus [48] = assay: Curative activity of the Compound after oral administration at a dose of 212 mg/kg and I.C.E. value of 0.60; 5/5; type: functional
Mus musculus [49] = assay: Curative activity of the Compound after oral administration at a dose of 13 mg/kg and I.C.E. value of 0.60; 10/10; type: functional
Mus musculus [50] = assay: Trypanocidal Activity at I.C.E. value 0.82 when administered subcutaneously.; type: functional; method in brief: as §1
Mus musculus [51] = assay: Fraction of mice that were cured after subcutaneous administration at a dose of 1.67 mg/kg and I.C.E. value of 0.82; type: functional
Mus musculus [52] = assay: Fraction of mice that were cured after subcutaneous administration at a dose of 424 mg/kg and I.C.E. value of 0.82; type: functional
[53] = test system: Trypanosoma brucei rhodesiense; assay: In Vitro measurement of inhibition of Thymidine uptake in cell culture of Trypanosoma rhodesiense.; type: functional; details: read-out: ID50 (the source's name)
Mus musculus [54] = assay: Trypanocidal Activity at I.C.E. value 0.38 when administered subcutaneously.; type: functional; method in brief: as §4

In the case of `CCSc1ccc2n(c1)cc(-c1ccc(/C=N/NC(=N)N)cc1)[n+]2C.Cc1ccc(S(=O)(=O)O)cc1.Cc1ccc(S(=O)(=O)[O-])cc1`, the CD50 (Mus musculus [1]) is reported as 0.1 mg/kg.

Work on `CNC(=N)N/N=C/c1ccc(-c2cn3ccsc3[n+]2C)cc1.I.[I-]` yielded an IC50 [2] of 1.2 µg/mL, an IC50 [3] of 1.5 µg/mL and a CD50 (Mus musculus [4]) of 6.6 mg/kg. It also gave a CD50 (Mus musculus [5]) of 0.4 mg/kg.

Work on `Cc1ccc(S(=O)(=O)O)cc1.Cc1ccc(S(=O)(=O)[O-])cc1.Cc1ccc2n(c1)cc(-c1ccc(/C=N/NC(=N)N)cc1)[n+]2C` yielded a Survivors (Mus musculus [6]) of 0, a Survivors (Mus musculus [7]) of 16 and a Survivors (Mus musculus [8]) of 5. For the same molecule, the Fraction cured (Mus musculus [9]) was 1, the Fraction cured (Mus musculus [10]) was 0 and the Survivors (Mus musculus [11]) was 10. The IC50 [12] was 0.5 µg/mL, the IC50 [13] was 0.4 µg/mL and the Survivors (Mus musculus [14]) was 2. It also gave a Fraction cured (Mus musculus [15]) of 0, a Fraction cured (Mus musculus [16]) of 1 and a Survivors (Mus musculus [17]) of 0. It also gave a Fraction cured (Mus musculus [18]) of 1, a Fraction cured (Mus musculus [19]) of 0.9 and a Fraction cured (Mus musculus [20]) of 0. The Fraction cured (Mus musculus [21]) was 0.4, the Survivors (Mus musculus [22]) was 29 and the Fraction cured (Mus musculus [23]) was 1. The Fraction cured (Mus musculus [24]) was 1, the Fraction cured (Mus musculus [25]) was 0.8 and the Fraction cured (Mus musculus [26]) was 0.8. For the same molecule, the Survivors (Mus musculus [27]) was 9, the Survivors (Mus musculus [28]) was 10 and the Fraction cured (Mus musculus [29]) was 0.5. It also gave a Survivors (Mus musculus [30]) of 0, a Fraction cured (Mus musculus [31]) of 0.97 and a Survivors (Mus musculus [32]) of 4. For the same molecule, the Survivors (Mus musculus [33]) was 10, the Fraction cured (Mus musculus [34]) was 1 and the Survivors (Mus musculus [35]) was 19. The CD50 (Mus musculus [36]) was 6.6 mg/kg, the Fraction cured (Mus musculus [37]) was 1 and the Survivors (Mus musculus [38]) was 9. The Survivors (Mus musculus [39]) was 20, the Survivors (Mus musculus [40]) was 8 and the Fraction cured (Mus musculus [41]) was 1. The Fraction cured (Mus musculus [42]) was 0.2, the Fraction cured (Mus musculus [43]) was 1 and the Survivors (Mus musculus [44]) was 5. It also gave a Survivors (Mus musculus [45]) of 15, a Survivors (Mus musculus [46]) of 1 and a Fraction cured (Mus musculus [47]) of 1. For the same molecule, the Survivors (Mus musculus [48]) was 5, the Survivors (Mus musculus [49]) was 10 and the CD50 (Mus musculus [50]) was 0.2 mg/kg. It also gave a Fraction cured (Mus musculus [51]) of 0.95 and a Fraction cured (Mus musculus [52]) of 0.2.

`Br.CSC(=N)N/N=C/c1ccc(-c2cn3cc(C)ccc3[n+]2C)cc1.[Br-]` was tested, and the IC50 [12] was > 10 µg/mL, the IC50 [53] was 4 µg/mL and the CD50 (Mus musculus [54]) was 26 mg/kg.
